Activity calls are given as the source filed them. The calls are words filed in the database; no cut-off is given here.
Key:
[1] = (§1) Inhibition of TNF-alpha-induced NFkappaB nuclear translocation in human A549 cells preincubated for 30 mins before TNFalpha challenge and measured 30 post TNFalpha challenge by fluorescence method; format: cell-based
A549 [2] = assay: Growth inhibition of human A549 cells after 48 hrs by sulforhodamine B assay; format: functional; conditions: A549, 48 h
NCI-H157 = assay: Growth inhibition of human NCI-H157 cells after 72 hrs by alamar blue method; format: functional; conditions: NCI-H157, 72 h
How it was run: (§2)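 Cells kept in RPMI with 10% FBS and penicillin/streptomycin at 37°C, 5% CO2. Plated in 384-well format, dosed the next day, then incubated 72 hr before Alamar Blue read-out. GI50 is the concentration lowering viability by 50% versus solvent-vehicle control cells at the end of incubation.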

[3] = target: T1, Inhibitor of NF-kappa-B kinase (IKK) (Homo sapiens, UniProt O14920+O15111+Q9Y6K9); assay: Inhibition of IKK in human A549 cells assessed as inhibition of TNF-alpha-induced IkappaB phosphorylation preincubated for 30 mins before TNFalpha challenge; format: cell-based
T1 sequence (O15111 whole entry, one chain of several): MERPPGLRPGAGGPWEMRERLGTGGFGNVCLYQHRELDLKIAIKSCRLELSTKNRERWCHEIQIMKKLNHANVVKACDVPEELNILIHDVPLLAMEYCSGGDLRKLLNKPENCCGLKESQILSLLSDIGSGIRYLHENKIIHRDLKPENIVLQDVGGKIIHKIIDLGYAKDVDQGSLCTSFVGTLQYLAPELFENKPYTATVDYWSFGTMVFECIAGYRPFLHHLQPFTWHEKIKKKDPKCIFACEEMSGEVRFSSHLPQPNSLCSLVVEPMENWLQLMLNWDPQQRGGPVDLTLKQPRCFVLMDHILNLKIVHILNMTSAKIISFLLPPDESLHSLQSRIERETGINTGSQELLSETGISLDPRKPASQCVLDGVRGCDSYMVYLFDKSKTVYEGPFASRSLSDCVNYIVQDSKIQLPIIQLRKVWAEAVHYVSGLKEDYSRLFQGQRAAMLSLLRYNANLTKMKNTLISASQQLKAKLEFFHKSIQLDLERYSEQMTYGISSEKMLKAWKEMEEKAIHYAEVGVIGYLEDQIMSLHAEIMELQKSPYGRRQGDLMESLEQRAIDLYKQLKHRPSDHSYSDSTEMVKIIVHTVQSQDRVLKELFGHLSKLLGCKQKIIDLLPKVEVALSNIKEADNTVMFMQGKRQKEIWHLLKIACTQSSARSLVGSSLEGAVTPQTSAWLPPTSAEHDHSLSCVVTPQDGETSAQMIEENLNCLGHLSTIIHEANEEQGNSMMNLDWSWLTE
T1 sequence (Q9Y6K9 whole entry, one chain of several): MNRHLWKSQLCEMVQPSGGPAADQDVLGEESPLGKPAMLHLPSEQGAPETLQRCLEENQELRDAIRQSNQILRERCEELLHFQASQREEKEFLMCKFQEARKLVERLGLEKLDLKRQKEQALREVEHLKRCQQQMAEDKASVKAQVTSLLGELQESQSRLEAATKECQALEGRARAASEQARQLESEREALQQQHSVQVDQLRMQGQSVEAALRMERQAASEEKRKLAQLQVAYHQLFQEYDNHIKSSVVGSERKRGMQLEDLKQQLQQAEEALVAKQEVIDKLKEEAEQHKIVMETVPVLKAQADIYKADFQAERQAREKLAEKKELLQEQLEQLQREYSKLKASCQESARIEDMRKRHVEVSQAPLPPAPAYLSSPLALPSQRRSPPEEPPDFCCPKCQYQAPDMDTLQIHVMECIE
How it was run: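 A549 cells pretreated 30 min with compounds before TNFα (10 ng/ml). Whole-cell NP-40 lysates prepared 7 min after TNFα, run on 12.5% SDS-PAGE and Western blotted with anti-pS32 IκB antibody. Membrane then stripped and reprobed for total IκB.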

[4] = target: T2, Inhibitor of nuclear factor kappa-B kinase subunit beta (Homo sapiens) (UniProt O14920); assay: Inhibition of recombinant IKK-beta assessed as inhibition of incorporation of [gamma32P] to GST-IkappaBalpha after 30 mins by scintillation counting
T2 sequence (whole entry): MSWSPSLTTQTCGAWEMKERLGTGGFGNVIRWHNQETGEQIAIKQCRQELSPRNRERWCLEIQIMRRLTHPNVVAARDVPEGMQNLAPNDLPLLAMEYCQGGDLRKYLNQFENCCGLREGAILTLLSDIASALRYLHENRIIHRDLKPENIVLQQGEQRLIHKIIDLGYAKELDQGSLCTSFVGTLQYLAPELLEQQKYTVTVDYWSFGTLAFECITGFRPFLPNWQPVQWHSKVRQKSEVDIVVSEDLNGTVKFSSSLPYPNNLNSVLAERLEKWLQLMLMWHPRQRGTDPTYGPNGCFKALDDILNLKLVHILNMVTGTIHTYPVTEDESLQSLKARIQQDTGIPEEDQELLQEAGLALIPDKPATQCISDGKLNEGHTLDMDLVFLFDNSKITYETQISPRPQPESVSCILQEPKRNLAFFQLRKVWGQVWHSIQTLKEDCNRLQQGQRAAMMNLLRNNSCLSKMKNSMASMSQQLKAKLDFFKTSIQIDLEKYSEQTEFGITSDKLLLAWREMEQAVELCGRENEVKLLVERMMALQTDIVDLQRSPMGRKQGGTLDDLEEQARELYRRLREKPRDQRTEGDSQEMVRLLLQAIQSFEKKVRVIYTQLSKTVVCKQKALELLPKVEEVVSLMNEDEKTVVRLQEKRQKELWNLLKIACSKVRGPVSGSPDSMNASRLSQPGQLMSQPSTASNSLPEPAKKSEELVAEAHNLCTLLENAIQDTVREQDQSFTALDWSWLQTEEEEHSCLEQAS
How it was run: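 Activated recombinant IKKβ (40 ng) preincubated with compounds 30 min at room temperature in MOPS buffer pH 7.0. Reaction started with Mg-ATP mix (100 μM ATP, 15 mM MgCl2), 5 μg GST-IκBα and 0.5 μCi [γ-32P]ATP in 25 μl, run 30 min at 30°C. Stopped by boiling in SDS buffer, resolved by 12.5% SDS-PAGE, autoradiographed. Excised bands quantified by scintillation counting.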

A549 [5] = assay: Growth inhibition of human A549 cells after 72 hrs by alamar blue method; format: functional; conditions: A549, 72 h; how it was run: as §2
A549 [6] = assay: Anticlonogenic activity against human A549 cells assessed as inhibition of colony formation of cells treated at 0.2 uM with test compound after cell plating and every 3 days thereafter and measured on day 9 after colonies formed by SRB assay; format: functional
How it was run: (§3)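 A549 cells plated at 200 cells/well, incubated overnight, then exposed to compound or DMSO vehicle; medium and compound renewed every 3 days. On day 9, colonies fixed with 10% TCA for 30 min at 4°C, water-washed, SRB-stained and rinsed with 1% acetic acid. Plates scanned, colonies counted and normalized to DMSO control.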

NCI-H460 = assay: Growth inhibition of human H460 cells after 72 hrs by alamar blue method; format: functional; conditions: NCI-H460, 72 h; how it was run: as §2
A549 [7] = assay: as §1; format: cell-based
[8] = Growth inhibition of human NCI-H1944 cells after 72 hrs by alamar blue method; format: functional; conditions: NCI-H1944, 72 h; how it was run: as §2
[9] = target: T1, Inhibitor of NF-kappa-B kinase (IKK); assay: Inhibition of IKK in human A549 cells assessed as inhibition of TNF-alpha-induced IkappaB degradation at 0.5 to 25 uM preincubated for 4 hrs before TNFalpha challenge measured after 20 mins by Western blot analysis; format: cell-based
How it was run: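 A549 cells pretreated with compounds at indicated doses, then TNFα (10 ng/ml) added for a further 20 min. Cells lysed in NP-40 buffer (1.0% NP-40, 10 mM Hepes pH 7.4, 150 mM NaCl, phosphatase and protease inhibitors). Equal lysate volumes run on 12.5% SDS-PAGE, transferred to nitrocellulose, milk-blocked, and total IκB detected by Western blot.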

A549 [10] = assay: Anticlonogenic activity against human A549 cells assessed as inhibition of colony formation of cells treated at 0.4 uM with test compound after cell plating and every 3 days thereafter and measured on day 9 after colonies formed by SRB assay; format: functional; how it was run: as §3
A549 [11] = assay: Anticlonogenic activity against human A549 cells assessed as inhibition of colony formation of cells treated at 4 uM with test compound after cell plating and every 3 days thereafter and measured on day 9 after colonies formed by SRB assay; format: functional, cell-based; how it was run: as §3

| Compound | IC50 [1] | GI50 (A549 [2]) | further results |
| --- | --- | --- | --- |
| COc1cccc(C=C(C(=O)/C=C/c2ccc(O)c(OC)c2)C(=O)/C=C/c2ccc(O)c(OC)c2)c1 | 1300 nM | 640 nM | – |
| COc1ccc(/C=C/C(=O)C(=CO)C(=O)/C=C/c2ccc(OC)c(OC)c2)cc1OC | > 40000 nM | > 25000 nM | – |
| COc1ccc(C=C(C(=O)/C=C/c2ccc(OC)c(OC)c2)C(=O)/C=C/c2ccc(OC)c(OC)c2)c(OC)c1 | 1700 nM | 650 nM | – |
| COc1cc(/C=C/C(=O)/C=C/c2sccc2C)cc(OC)c1OC | 24300 nM | 9310 nM | – |
| COc1ccc(/C=C/C(=O)C(=Cc2ccc(N(C)C)cc2)C(=O)/C=C/c2ccc(OC)c(OC)c2)cc1OC | > 40000 nM | 2620 nM | – |
| COc1cc(/C=C/C(=O)/C(=C/c2cc(OC)c(OC)c(OC)c2)C(C)=O)cc(OC)c1OC | 4800 nM | 530 nM | – |
| Cc1ccc(/C=C/C(=O)/C=C(O)/C=C/c2ccc(C)o2)o1 | 8500 nM | > 25000 nM | – |
| COc1cc(/C=C/C(=O)C(=Cc2cccc(F)c2)C(=O)/C=C/c2ccc(O)c(OC)c2)ccc1O | 1400 nM | 360 nM | – |
| COc1ccc(/C=C/C(=O)C(=Cc2ccc(F)cc2)C(=O)/C=C/c2ccc(OC)c(OC)c2)cc1OC | 1100 nM | 550 nM | GI50 (NCI-H157): 280 nM; IC50 [3]: 2200 nM; inhibition [4]: Dose-dependent effect; GI50 (A549 [5]): 700 nM; inhibition at 0.2 µM (A549 [6]): 50%; GI50 (NCI-H460): 270 nM; inhibition (A549 [7]): Dose-dependent effect; GI50 [8]: 280 nM; inhibition [9]: Active |
| COc1ccc(/C=C/C(=O)/C=C(O)/C=C/c2ccc(OC)cc2)cc1 | > 40000 nM | > 25000 nM | – |
| COc1cc(/C=C/C(=O)/C=C/c2cc(OC)c(OC)c(OC)c2)cc(OC)c1OC | 7900 nM | 550 nM | – |
| O=C(/C=C(O)/C=C/c1ccco1)/C=C/c1ccco1 | > 40000 nM | > 25000 nM | – |
| COc1ccc(/C=C/C(=O)C(=Cc2cccc(OC)c2OC)C(=O)/C=C/c2ccc(OC)c(OC)c2)cc1OC | 1500 nM | 670 nM | – |
| CCc1ccc(C=C(C(=O)/C=C/c2ccc(OC)c(OC)c2)C(=O)/C=C/c2ccc(OC)c(OC)c2)cc1 | 4900 nM | 630 nM | – |
| COc1cc(/C=C/C(=O)C(=Cc2ccc(OC)c(OC)c2)C(=O)/C=C/c2ccc(O)c(OC)c2)ccc1O | > 40000 nM | 430 nM | – |
| COc1ccc(/C=C/C(=O)C(=Cc2cccc(F)c2)C(=O)/C=C/c2ccc(OC)c(OC)c2)cc1OC | 1300 nM | 580 nM | – |
| COc1ccc(/C=C/C(=O)C(=CO)C(=O)/C=C/c2ccc(OC)cc2)cc1 | > 40000 nM | > 25000 nM | – |
| CCc1ccc(C=C(C(=O)/C=C/c2ccc(O)c(OC)c2)C(=O)/C=C/c2ccc(O)c(OC)c2)cc1 | 1800 nM | 550 nM | – |
| COc1ccc(/C=C/C(=O)C(=Cc2ccc(C)o2)C(=O)/C=C/c2ccc(OC)c(OC)c2)cc1OC | 2800 nM | 1310 nM | – |

| Compound | IC50 [1] | GI50 (A549 [2]) | further results |
| --- | --- | --- | --- |
| COc1ccc(C=C(C(=O)/C=C/c2cc(OC)c(OC)c(OC)c2)C(=O)/C=C/c2cc(OC)c(OC)c(OC)c2)cc1OC | 1000 nM | 370 nM | – |
| COc1cc(C=C(C(=O)/C=C/c2ccc(OC)c(OC)c2)C(=O)/C=C/c2ccc(OC)c(OC)c2)ccc1O | 1000 nM | 530 nM | GI50 (NCI-H157): 160 nM; IC50 [3]: 2800 nM; inhibition [4]: Dose-dependent effect; GI50 (A549 [5]): 720 nM; inhibition at 0.2 µM (A549 [6]): 50%; GI50 (NCI-H460): 130 nM; GI50 [8]: 70 nM; inhibition [9]: Active |
| COc1ccc(C=C(C(=O)/C=C/c2ccc(OC)c(OC)c2)C(=O)/C=C/c2ccc(OC)c(OC)c2)cc1OC | 1500 nM | 310 nM | – |
| COc1cc(/C=C/C(=O)C(=CO)C(=O)/C=C/c2ccc(OC(C)=O)c(OC)c2)ccc1OC(C)=O | 39300 nM | > 25000 nM | – |
| COc1ccc(/C=C/C(=O)/C=C/c2cc(OC)c(OC)c(OC)c2)cc1OC | 9000 nM | 1210 nM | – |
| COc1ccc(OC)c(C=C(C(=O)/C=C/c2ccc(OC)c(OC)c2)C(=O)/C=C/c2ccc(OC)c(OC)c2)c1 | 1500 nM | 530 nM | – |
| COc1ccc(OC)c(C=C(C(=O)/C=C/c2ccc(O)c(OC)c2)C(=O)/C=C/c2ccc(O)c(OC)c2)c1 | 1400 nM | 670 nM | – |
| COc1ccc(/C=C/C(=O)C(=Cc2cc(OC)c(OC)c(OC)c2)C(=O)/C=C/c2ccc(OC)cc2)cc1 | 3800 nM | 1120 nM | – |
| COc1cc(/C=C/C(=O)C(=Cc2cccc(OC)c2OC)C(=O)/C=C/c2ccc(O)c(OC)c2)ccc1O | 1700 nM | 420 nM | GI50 (NCI-H157): 530 nM; inhibition at 0.4 µM (A549 [10]): 50%; IC50 [3]: 5000 nM; inhibition [4]: Dose-dependent effect; GI50 (A549 [5]): 930 nM; GI50 (NCI-H460): 300 nM; GI50 [8]: 330 nM; inhibition [9]: Active |
| COc1ccc(/C=C/C(=O)C(=Cc2ccc(OC)c(OC)c2)C(=O)/C=C/c2ccc(OC)cc2)cc1 | 3300 nM | 930 nM | – |
| COc1ccc(/C=C/C(=O)C(=Cc2ccc(O)c(OC)c2)C(=O)/C=C/c2ccc(OC)cc2)cc1 | 3000 nM | 1640 nM | – |
| COc1ccc(/C=C/C(=O)C(=Cc2ccc(O)cc2)C(=O)/C=C/c2ccc(OC)c(OC)c2)cc1OC | 1400 nM | 420 nM | – |
| COc1cc(C=C(C(=O)/C=C/c2ccc(O)c(OC)c2)C(=O)/C=C/c2ccc(O)c(OC)c2)ccc1O | 1000 nM | 2000 nM | – |
| COc1ccc(/C=C/C(=O)C(=Cc2cc(OC)c(OC)c(OC)c2)C(=O)/C=C/c2ccc(OC)c(OC)c2)cc1OC | 1800 nM | 230 nM | – |
| COc1cc(/C=C/C(=O)C(=Cc2ccc(F)cc2)C(=O)/C=C/c2ccc(O)c(OC)c2)ccc1O | 2700 nM | 780 nM | – |
| COc1ccc(C=C(C(=O)/C=C/c2ccc(O)c(OC)c2)C(=O)/C=C/c2ccc(O)c(OC)c2)c(OC)c1 | 1000 nM | 690 nM | – |
| COc1ccc(/C=C/C(=O)/C=C(O)/C=C/c2ccc(OC)c(OC)c2)cc1OC [DIMETHYLCURCUMIN] | > 40000 nM | 5800 nM | – |
| COc1cc(/C=C/C(=O)CC(=O)/C=C/c2ccc(O)c(OC)c2)ccc1O [CURCUMIN] | 9500 nM | 15200 nM | GI50 (NCI-H157): 19200 nM; GI50 (A549 [5]): 9440 nM; GI50 (NCI-H460): 12100 nM; Activity (A549 [11]): Active; GI50 [8]: 16200 nM |
